Data: ChEMBL document CHEMBL1122366, “Potential antiatherosclerotic agents. 3. Substituted benzoic and non benzoic acid analogues of cetaben” (1983)

Legend:
Rattus norvegicus [1] = experiment: In vivo sterol lowering activity at dose of 0.10 % of the diet; assay type: functional
Method in brief: (§1)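 Normal rats were dosed in the diet. Serum sterol and triglyceride levels were measured and expressed as the mean percent of control values. Significance versus control was reported at p < 0.05, 0.01 and 0.001.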

Rattus norvegicus [2] = experiment: In vivo triglyceride lowering activity when dosed at 0.05 % of the diet
Rattus norvegicus [3] = experiment: In vivo triglyceride lowering activity when dosed as 0.01 % of the diet; assay type: functional; method in brief: as §1
Rattus norvegicus [4] = experiment: In vivo sterol lowering activity when dosed as 0.03 % of the diet; assay type: functional; method in brief: as §1
Rattus norvegicus [5] = experiment: In vivo triglyceride lowering activity dosed at 0.10 % of the diet.; assay type: functional; method in brief: as §1
Rattus norvegicus [6] = experiment: In vivo sterol lowering activity when dosed as 0.01 % of the diet; assay type: functional; method in brief: as §1
Rattus norvegicus [7] = experiment: In vivo triglyceride lowering activity when dosed as 0.025 % of the diet
[8] = biological target: T1, Sterol O-acyltransferase 1 (Rattus norvegicus) (UniProt O70536); experiment: In vitro inhibition of acyl coenzyme A:cholesterol acyltransferase; design: concentration or dose not given beside the values; conditions: concentration not given here
T1 sequence (whole entry): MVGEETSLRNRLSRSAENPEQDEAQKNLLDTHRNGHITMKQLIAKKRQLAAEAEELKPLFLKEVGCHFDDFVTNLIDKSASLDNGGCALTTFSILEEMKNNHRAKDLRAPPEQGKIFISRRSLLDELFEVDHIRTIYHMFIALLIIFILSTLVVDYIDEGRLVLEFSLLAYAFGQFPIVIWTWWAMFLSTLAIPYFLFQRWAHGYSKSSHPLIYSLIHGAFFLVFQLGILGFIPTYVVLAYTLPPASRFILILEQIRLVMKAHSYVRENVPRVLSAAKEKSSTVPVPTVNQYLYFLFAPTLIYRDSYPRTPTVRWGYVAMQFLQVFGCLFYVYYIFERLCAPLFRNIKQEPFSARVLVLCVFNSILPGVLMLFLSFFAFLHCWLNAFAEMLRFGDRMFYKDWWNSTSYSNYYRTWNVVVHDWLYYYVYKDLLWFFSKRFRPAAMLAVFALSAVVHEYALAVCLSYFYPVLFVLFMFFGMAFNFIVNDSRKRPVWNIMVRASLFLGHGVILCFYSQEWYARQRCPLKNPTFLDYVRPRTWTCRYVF
Method in brief: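 Enzyme fatty acyl-CoA:cholesterol acyltransferase (ACAT), assayed in vitro at a single drug concentration of 5.2 μg/mL. The value is the mean percent inhibition of enzyme activity.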

Rattus norvegicus [9] = experiment: In vivo triglyceride lowering activity when dosed at 0.03 % of the diet; assay type: functional; method in brief: as §1

| SMILES | inhibition [8] [%] | serum sterol level, percent of control (Rattus norvegicus [1]) [%] | Diet (Rattus norvegicus [2]) [%] | serum triglyceride level, percent of control (Rattus norvegicus [3]) [%] | serum sterol level, percent of control (Rattus norvegicus [4]) [%] | serum triglyceride, percent of control (Rattus norvegicus [5]) [%] | serum sterol level, % of control (Rattus norvegicus [6]) [%] | Diet (Rattus norvegicus [7]) [%] | serum triglyceride level, percent of control (Rattus norvegicus [9]) [%] |
| --- | --- | --- | --- | --- | --- | --- | --- | --- | --- |
| CCCCCCCCCCCCCCCCNc1ccc(C(=O)O)c(OC)c1 | – | 98 | <66 | 75 | 105 | 77 | 104 | – | – |
| CCCCCCCCCCCCCCCCNc1ccc(SCC(=O)O)cc1 | < 22 | 93 | – | 72 | 97 | 100 | 92 | – | 110 |

Continued, in another order:

| inhibition [8] [%] | SMILES | serum sterol level, percent of control (Rattus norvegicus [1]) [%] | Diet (Rattus norvegicus [2]) [%] | serum triglyceride level, percent of control (Rattus norvegicus [3]) [%] | serum sterol level, percent of control (Rattus norvegicus [4]) [%] | serum triglyceride, percent of control (Rattus norvegicus [5]) [%] | serum sterol level, % of control (Rattus norvegicus [6]) [%] | Diet (Rattus norvegicus [7]) [%] | serum triglyceride level, percent of control (Rattus norvegicus [9]) [%] |
| --- | --- | --- | --- | --- | --- | --- | --- | --- | --- |
| 16 | CCCCCCCCCCCCCCCCNc1ccc(C(=O)CCC(=O)O)cc1 | 109 | – | – | 100 | <66 | 116 | <82 | <72 |
| 1 | CCCCCCCCCCCCCCCCNc1ccc(C(=O)O)cc1C | <91 | – | 75 | 92 | 101 | 94 | – | 96 |
| < 64 | CCCCCCCCCCCCCCCCNc1ccc(C(=O)NCC(=O)O)cc1 | <77 | – | 76 | 87 | <48 | <77 | – | <70 |
